# High-throughput results as filed in PubChem.
# Compounds with a hit are over-represented: about 2.6% of the library has one in this group of screens.
# PolyA inh = polyadenylation inhibitors in yeast reporter cells, primary screen, luminescence, S. cerevisiae; S. cerevisiae SKY197-pL101 polyadenylation reporter, beta-gal luminescence; efflux-impaired pdr1/pdr3 knockout yeast; score 100 = 6 SD above DMSO; activity score, % at 12 µM; actives 0.02% (n = 300,000);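 active means lowest replicate activity score at least 50, where 100 means six control SD above control mean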;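 further: yeast exposed to compound for 9 h at 30 °C; higher score means more reporter readthrough which indicates perturbed polyadenylation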
# CHT PAM = CHT positive allosteric modulators, primary screen, cell-based, membrane potential dye, choline EC20. CHT-expressing cells; hits give high values; LV-AA mutant CHT in HEK293 cells. B-score at 10 µM. actives 0.49% (n = 310,000). AID 488977, 2010;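 active means initial fluorescence not abnormally high and integrated response B-score, plate-corrected, over 3 SD above library mean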
# Target sequence (Q9GZV3 whole entry, looked up): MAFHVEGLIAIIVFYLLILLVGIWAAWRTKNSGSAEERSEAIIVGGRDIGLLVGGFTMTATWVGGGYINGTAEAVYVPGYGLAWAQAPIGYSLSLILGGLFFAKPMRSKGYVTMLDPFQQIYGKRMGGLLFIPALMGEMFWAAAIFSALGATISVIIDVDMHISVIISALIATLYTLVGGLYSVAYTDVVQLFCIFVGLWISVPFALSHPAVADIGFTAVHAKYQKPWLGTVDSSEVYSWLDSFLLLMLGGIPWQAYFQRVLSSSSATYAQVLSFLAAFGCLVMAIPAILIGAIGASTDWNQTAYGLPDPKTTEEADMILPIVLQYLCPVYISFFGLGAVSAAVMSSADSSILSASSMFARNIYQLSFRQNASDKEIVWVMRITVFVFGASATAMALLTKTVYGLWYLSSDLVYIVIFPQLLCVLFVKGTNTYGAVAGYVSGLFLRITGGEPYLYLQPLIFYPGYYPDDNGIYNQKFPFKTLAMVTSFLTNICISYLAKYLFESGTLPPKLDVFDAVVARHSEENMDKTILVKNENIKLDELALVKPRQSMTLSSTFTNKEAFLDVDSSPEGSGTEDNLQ
# CHT inh = inhibitors of human choline transporter CHT; High affinity choline transporter 1 (Homo sapiens), Q9GZV3; CHT-expressing cells, membrane potential dye, choline response; hits give low values; B-score at 10 µM; actives 0.86% (n = 310,000); AID 488975, 2010;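 active means B-score over 3 SD under the library average, and starting fluorescence ratio not unusually high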;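 further: choline stimulus applied at its EC90 after an EC20 pre-addition; B-score computed on integrated fluorescence ratio after choline addition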
# T cruzi repl = inhibitors of intracellular T. cruzi growth, primary screen, luminescence, NIH3T3 host cells; actives 1.4% (n = 300,000); T. cruzi beta-gal in NIH3T3, 90 h; inhibition, % (concentration not given with the values); AID 1885, 2009;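 active means mean inhibition across valid replicates above about 55%, limit read from the data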;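 further: signal also drops with host cell toxicity which is not excluded here; 0% = plate median of DMSO wells and 100% = zero luminescence signal; higher percent means less beta-gal luminescence so fewer parasites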
#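 compound dosing = single 50 nL compound addition per well in DMSO | material = NIH/3T3 host cells with β-galactosidase reporter T. cruzi | input = 5,000 host fibroblasts per well | timing = ≥90 h infection period, 3 h prior cell attachment | read-out basis = percent inhibition of parasite-derived β-gal signal | detection = GalScreen β-gal luminescence, detergent lysis, 60 min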
# CHT act confirm = CHT activators, confirmation, cell-based, membrane potential dye, duplicate; shares compounds with CHT PAM; CHT-expressing cells, membrane potential dye fluorescence (FDSS); % of choline EC20–EC90 response window; HEK293 expressing CHT LV-AA mutant; choline added at its EC20; activation, % at 10 µM; actives 91% (n = 2,500); AID 504833, 2011;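 active means primary screen active, with duplicate mean activation above negative control mean plus 3 SD, cut at about 11% in these data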
# HEK293 MP dye = membrane potential response in parental HEK293 cells, counter-screen for CHT activator project, cell-based, membrane potential dye. membrane potential dye fluorescence (FDSS); measured after EC20 choline addition. AID 623908, 2012. ratio readout change at 10 µM, hits read low. actives 62% (n = 2,500). shares compounds with CHT PAM;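 active means duplicate-averaged ratio beyond 3 SD from buffer wells, up or down, though filed actives are nearly all decreases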
# The depositor's hits bear a star; i = inactive; x = not tested or not shown.
SMILES,PolyA inh,CHT PAM,CHT inh,T cruzi repl,CHT act confirm,HEK293 MP dye
Cc1ccc(Cn2c(SCCN3CCCCC3)nc3c2c(=O)n(C)c(=O)n3C)cc1,8.8,i,i,34.9,49.1*,-44.2*
Cc1ccc(N(C)S(=O)(=O)c2c(C)noc2/C=C/N(C)C)cc1,0.8,i,i,-0.1,x,x
O=C(Nc1ccccc1C(=O)NCCCN1CCOCC1)c1cccc([N+](=O)[O-])c1,-10.0,6.32*,i,22.0,49.7*,-58.9*
NC(N)=NN=C1CCC(c2ccccc2)CC1 (stereo not given),4.4,i,i,-1.4,x,x
N=C(N)SCCc1cccc(CCSC(=N)N)c1,-13.0,9.04*,i,-1.0,42.6*,-45.5*
Cc1ccc2nc(C)cc(Nc3ccc4c(c3)OCCO4)c2c1,23.3,i,i,26.0,21.2*,-44.3*
Cc1ccc2nc(C)cc(NCCO)c2c1,-3.7,8.72*,i,10.0,53.4*,-66.6*
CN(C)c1ccnc2sc3c(SCc4ccc(Cl)cc4)ncnc3c12,6.8,i,i,4.5,x,x
CN(C1(C)CCS(=O)(=O)C1)S(=O)(=O)c1ccc2ccccc2c1 (stereo not given),11.3,i,i,2.9,x,x
O=C(c1ccccc1)c1c2c(cc3sc4ccccc4[n+]13)-c1cccc3cccc-2c13,x,i,i,x,x,x
Cc1cc(/C=N\NC(=O)CC(=O)NC2CCCCC2)c(C)n1-c1cccc(Cl)c1Cl,-2.1,12.3*,i,4.4,22.6*,i
COCCn1c(N)c(N(Cc2ccccc2)C(=O)COc2ccc(F)cc2Cl)c(=O)[nH]c1=O,-3.5,i,i,-2.2,x,x
O=[N+]([O-])c1cc(Cl)ccc1N1CCN(c2cccc(C(F)(F)F)c2)CC1,-17.0,i,i,37.7,x,x
Cc1ccc(Nc2nc(-c3c(C)nc4ncccn34)cs2)cc1,-0.5,6.75*,i,-44.0,28.8*,i
CCOC(=O)c1cnc2ccc(Cl)cc2c1NCCN(C)C,-1.2,i,i,6.3,26.8*,-39.3*
Cc1csc(CN(C)C(=O)CC2C(=O)NCCN2Cc2ccc(Cl)c(F)c2)n1 (stereo not given),7.1,i,i,-8.8,x,x
O=C(Nc1nc(-c2ccccn2)cs1)C1CCCC1,8.0,i,i,-17.6,x,x
CCc1ccc2oc(=O)cc(CN3CCCCC3)c2c1,-7.4,i,i,-9.7,x,x
O=S(=O)(Nc1cc(Cl)cc(Cl)c1)N1CCOCC1,-14.2,i,i,-20.9,x,x
COc1cccc(-c2ccc(NC(=O)C3CCCN(Cc4ccc(CO)o4)C3)cc2)c1 (stereo not given),4.4,i,i,-11.3,x,x
Cn1c(=O)c(=O)n(C)c2cc(N3CCOCC3)c(NS(=O)(=O)c3ccc(Br)cc3)cc21,16.2,7.07*,i,9.8,52.7*,-43.2*
COCCN1CC(C(=O)N2CCC(Oc3ccccc3OC)CC2)CCC1=O (stereo not given),3.9,i,i,-1.5,x,x
Cc1csc2c(NCCCN3CCOCC3)ncnc12,10.4,i,i,-3.0,41.4*,-37.6*
O=c1oc2ccccc2cc1-c1cn2cccnc2n1,24.1,i,i,-22.4,20.3*,-32.8*
C[n+]1cn(Cc2cc(Cl)ccc2OC(F)F)c2ccccc21,-1.9,7.26*,i,-1.6,54.1*,i
SMILES,PolyA inh,CHT PAM,CHT inh,T cruzi repl,CHT act confirm,HEK293 MP dye
COc1ccc(OC)c(NC(=O)C2CCCN(S(C)(=O)=O)C2)c1 (stereo not given),-4.5,i,i,-3.5,x,x
Cn1ncc(Cl)c1C(=O)NC1CCCC1,-4.2,i,i,5.1,x,x
COc1cc2cc[n+](Cc3ccc([N+](=O)[O-])cc3)cc2cc1OC,-11.3,7.11*,i,-12.0,71.0*,-79.5*
O=C(CCNC(=O)c1ccccc1Cl)NC1=NCCS1,-0.4,i,i,-1.5,x,x
Cc1nc2ccccn2c1-c1ccnc(=S)[nH]1,-0.2,6.78*,i,-3.0,37.0*,-35.1*
Cc1cc(C(=O)OCC(=O)N(CC(C)C)c2c(N)n(Cc3ccccc3)c(=O)[nH]c2=O)c(C)o1,15.2,i,i,1.5,x,x
CCCOCC(O)CCc1n[nH]c(=S)n1-c1ccccc1 (stereo not given),19.2,i,i,-12.3,x,x
C=CCSc1ccccc1C(=O)Nc1ncn[nH]1,1.5,i,i,-20.7,x,x
COc1ccc(-c2ccnc3nc(Sc4ncc(C(F)(F)F)cc4Cl)nn23)cc1,5.5,i,i,37.2,x,x
CCC1CCc2sc(C(=O)NCC(c3ccc(OC)cc3)N3CCCC3)cc2C1 (stereo not given),-3.1,i,i,66.1*,22.1*,i
Nc1ccc2c(c1)N1CCN=C1S2,16.6,i,i,18.0,54.0*,-48.6*
CCN1CCN(c2ccc(S(=O)(=O)N3CCCCC3)cc2NC(=O)/C=C/c2ccc([N+](=O)[O-])cc2)CC1,1.7,i,i,50.4,x,x
CC(=O)Nc1ccccc1C(=O)C(=O)Nc1ccc(F)c(Cl)c1,-7.1,i,i,-8.0,x,x
Cc1ccc(COn2c(-c3ccc(Cl)cc3Cl)nc3ncccc32)cc1,13.1,6.61*,i,11.6,30.6*,i
CCOc1ccc(-c2nnc(-c3cccnc3)o2)cc1OCC,-14.2,i,i,4.8,32.5*,-27*
CC(C(=O)Nc1ncc([N+](=O)[O-])s1)N1C(=O)c2ccccc2S1(=O)=O (stereo not given),3.4,i,i,-6.4,x,x
COc1ccc(C(=O)NNC(=O)c2ccccc2[N+](=O)[O-])cc1[N+](=O)[O-],26.7,i,i,-7.2,x,x
COc1ccc(-c2cn3ccccc3n2)cc1OC,-59.0,i,i,-13.9,21.1*,-37.7*
O=C(NCc1ccon1)C1CCC(=O)N(CCc2ccc(Cl)cc2)C1 (stereo not given),-10.6,i,i,-5.8,x,x
O=C(Nc1nc(-c2ccccc2)cs1)c1cccs1,10.1,i,i,10.2,x,x
O=C(NNC(=O)c1ccccc1[N+](=O)[O-])c1ccc(NC(=O)c2ccccc2)cc1,-3.1,i,i,-3.2,x,x
